Assay results as given in ChEMBL document CHEMBL2176870 (J Med Chem, 2012).
Values after ≈ are worked out from the molar mass of the structure shown.

What was measured:
Streptococcus pneumoniae = assay: Antibacterial activity against Streptococcus pneumoniae D39 after 18 hrs by broth microdilution method; format: functional; conditions: D39, 18 h
Outline: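 CLSI broth microdilution with 2-fold dilutions from 0.06 to 64 μg/mL. Cation-adjusted Mueller–Hinton broth with 2.5% lysed horse blood, inoculum 5 × 10^5 CFU/mL, grown at 35 °C for 18 h in 5% CO2. MIC is the lowest concentration showing no visible growth.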

Enterococcus faecalis = assay: Antibacterial activity against Enterococcus faecalis ATCC 29212 after 18 hrs by broth microdilution method; format: functional; conditions: ATCC 29212, 18 h
Outline: (§1)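 CLSI broth microdilution with serial 2-fold dilutions from 0.06 to 64 μg/mL. Cation-adjusted Mueller–Hinton broth, inoculum 5 × 10^5 CFU/mL, incubated at 35 °C for 18 h. MIC taken as the lowest concentration with no visible growth.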

Escherichia coli = assay: Antibacterial activity against Escherichia coli C7 after 18 hrs by broth microdilution method; format: functional; conditions: C7, 18 h
Staphylococcus aureus = assay: Antibacterial activity against Staphylococcus aureus CIP54.146 after 18 hrs by broth microdilution method; format: functional; conditions: CIP54.146, 18 h; outline: as §1
[1] = molecular target: T1, Enoyl-[acyl-carrier-protein] reductase [NADH] FabI (Escherichia coli K-12, UniProt P0AEK4); assay: Inhibition of Escherichia coli FabI using crotonoyl-CoA as substrate preincubated for 90 mins
T1 sequence (P0AEK4 whole entry): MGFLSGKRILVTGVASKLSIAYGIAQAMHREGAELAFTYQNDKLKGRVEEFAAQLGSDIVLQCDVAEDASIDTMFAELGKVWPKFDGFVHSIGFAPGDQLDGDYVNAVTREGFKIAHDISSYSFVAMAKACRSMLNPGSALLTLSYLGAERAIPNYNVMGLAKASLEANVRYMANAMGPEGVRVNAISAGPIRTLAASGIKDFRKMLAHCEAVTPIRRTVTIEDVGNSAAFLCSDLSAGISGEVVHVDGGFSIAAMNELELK
Outline: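 Recombinant C-terminal 6-His-tagged E. coli FabI (40 nM) in 50 mM Hepes pH 7.5, 100 μM DTT, 0.006% Triton X-100. Enzyme preincubated with 20 μM NADH, 10 μM NAD+ and inhibitor in DMSO for 90 min at room temperature. Reaction started with 50 μM crotonoyl-CoA. 6–10 concentrations; IC50 by Langmuir fit.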

Structure (SMILES)	MIC (Streptococcus pneumoniae)	MIC (Enterococcus faecalis)	MIC (Escherichia coli)	MIC (Staphylococcus aureus)	IC50 [1]
CCCNS(=O)(=O)c1ccc(Oc2ccc(CC)cc2O)c(F)c1	16 µg/mL (≈ 45.3 µM)	> 32 µg/mL	4 µg/mL (≈ 11.3 µM)	0.062 µg/mL (≈ 0.175 µM)	240 nM
CCCNc1ccc(Oc2ccc(CC)cc2O)c(F)c1	16 µg/mL (≈ 55.3 µM)	> 32 µg/mL	16 µg/mL (≈ 55.3 µM)	0.25 µg/mL (≈ 0.864 µM)	850 nM
CCc1ccc(Oc2ccccc2NC)c(O)c1	> 32 µg/mL	> 32 µg/mL	> 32 µg/mL	4 µg/mL (≈ 16.4 µM)	112000 nM
CCc1ccc(Oc2ccc(/C(C)=N/OC)cc2F)c(O)c1	16 µg/mL (≈ 52.7 µM)	> 32 µg/mL	> 32 µg/mL	1 µg/mL (≈ 3.3 µM)	14000 nM
CCc1ccc(Oc2ccc(NCCCO)cc2F)c(O)c1	> 32 µg/mL	> 32 µg/mL	16 µg/mL (≈ 52.4 µM)	0.25 µg/mL (≈ 0.819 µM)	1000 nM
CCc1ccc(Oc2ccc(NS(=O)(=O)C3CC3)cc2F)c(O)c1	> 32 µg/mL	> 32 µg/mL	16 µg/mL (≈ 45.5 µM)	1 µg/mL (≈ 2.85 µM)	2300 nM
CCCc1ccc(Oc2cccc(NC(C)=O)c2)c(O)c1	> 32 µg/mL	> 32 µg/mL	> 32 µg/mL	16 µg/mL (≈ 56.1 µM)	44000 nM
Cc1ccc(-c2ccc(Oc3cccc(F)n3)c(O)c2)cc1	16 µg/mL (≈ 54.2 µM)	> 32 µg/mL	8 µg/mL (≈ 27.1 µM)	8 µg/mL (≈ 27.1 µM)	6500 nM
CCCc1ccc(Oc2ccc(OC)cc2)c(O)c1	> 32 µg/mL	> 32 µg/mL	4 µg/mL (≈ 15.5 µM)	0.25 µg/mL (≈ 0.968 µM)	230 nM
CCc1ccc(Oc2cc(C)ccc2N)c(O)c1	16 µg/mL (≈ 65.8 µM)	> 32 µg/mL	16 µg/mL (≈ 65.8 µM)	1 µg/mL (≈ 4.11 µM)	42000 nM
CCc1ccc(Oc2ccc(S(N)(=O)=O)cc2F)c(O)c1	> 32 µg/mL	> 32 µg/mL	1 µg/mL (≈ 3.21 µM)	0.25 µg/mL (≈ 0.803 µM)	860 nM
CCc1ccc(Oc2ccc(S(C)(=O)=O)cc2)c(O)c1	> 32 µg/mL	> 32 µg/mL	16 µg/mL (≈ 54.7 µM)	0.25 µg/mL (≈ 0.855 µM)	810 nM
CCc1ccc(Oc2ccc(S(C)(=O)=O)cc2F)c(O)c1	> 32 µg/mL	> 32 µg/mL	1 µg/mL (≈ 3.22 µM)	0.25 µg/mL (≈ 0.806 µM)	140 nM
CCc1ccc(Oc2ccc(S(=O)(=O)NCCO)cc2F)c(O)c1	> 32 µg/mL	> 32 µg/mL	16 µg/mL (≈ 45 µM)	0.25 µg/mL (≈ 0.703 µM)	1200 nM
CCc1ccc(Oc2ccc(N3CC(CNC(C)=O)OC3=O)cc2F)c(O)c1 (configuration not stated)	> 32 µg/mL	> 32 µg/mL	> 32 µg/mL	4 µg/mL (≈ 10.3 µM)	6100 nM
CCc1ccc(Oc2ccc(S(=O)(=O)NCCc3ccccn3)cc2F)c(O)c1	> 32 µg/mL	> 32 µg/mL	16 µg/mL (≈ 38.4 µM)	0.25 µg/mL (≈ 0.6 µM)	150 nM
CCc1ccc(Oc2ccc(C(C)=O)cc2F)c(O)c1	16 µg/mL (≈ 58.3 µM)	16 µg/mL (≈ 58.3 µM)	1 µg/mL (≈ 3.65 µM)	0.062 µg/mL (≈ 0.226 µM)	110 nM
CCc1ccc(Oc2ccc(S(=O)(=O)CCC3OCCO3)cc2)c(O)c1	> 32 µg/mL	> 32 µg/mL	16 µg/mL (≈ 42.3 µM)	0.25 µg/mL (≈ 0.661 µM)	380 nM
CCCc1ccc(Oc2cccc(OC)c2)c(O)c1	> 32 µg/mL	> 32 µg/mL	16 µg/mL (≈ 61.9 µM)	1 µg/mL (≈ 3.87 µM)	3100 nM
CCc1ccc(Oc2ccccc2N)c(O)c1	> 32 µg/mL	> 32 µg/mL	4 µg/mL (≈ 17.4 µM)	0.25 µg/mL (≈ 1.09 µM)	160 nM

More lines, now with the values ahead:

MIC (Streptococcus pneumoniae)	MIC (Enterococcus faecalis)	MIC (Escherichia coli)	MIC (Staphylococcus aureus)	IC50 [1]	Structure (SMILES)
> 32 µg/mL	> 32 µg/mL	> 32 µg/mL	4 µg/mL (≈ 12.7 µM)	6900 nM	Oc1cc(CCCn2cncn2)ccc1Oc1cccc(F)n1
> 32 µg/mL	> 32 µg/mL	> 32 µg/mL	4 µg/mL (≈ 17 µM)	29000 nM	OCc1ccc(Oc2cccc(F)n2)c(O)c1
> 32 µg/mL	> 32 µg/mL	16 µg/mL (≈ 56.1 µM)	1 µg/mL (≈ 3.51 µM)	–	Oc1cc(C(F)=C(F)F)ccc1Oc1cccc(F)n1
> 64 µg/mL	> 32 µg/mL	4 µg/mL (≈ 17.1 µM)	0.25 µg/mL (≈ 1.07 µM)	590 nM	CCc1ccc(Oc2cccc(F)n2)c(O)c1
> 32 µg/mL	> 32 µg/mL	16 µg/mL (≈ 64.2 µM)	4 µg/mL (≈ 16 µM)	14000 nM	COCc1ccc(Oc2cccc(F)n2)c(O)c1
64 µg/mL (≈ 225 µM)	> 32 µg/mL	1 µg/mL (≈ 3.52 µM)	0.25 µg/mL (≈ 0.88 µM)	120 nM	Oc1cc(Br)ccc1Oc1cccc(F)n1
> 64 µg/mL	> 32 µg/mL	4 µg/mL (≈ 13.9 µM)	0.25 µg/mL (≈ 0.87 µM)	–	Oc1cc(CC(F)(F)F)ccc1Oc1cccc(F)n1
64 µg/mL (≈ 259 µM)	> 32 µg/mL	4 µg/mL (≈ 16.2 µM)	0.25 µg/mL (≈ 1.01 µM)	–	CCCc1ccc(Oc2cccc(F)n2)c(O)c1
> 32 µg/mL	> 32 µg/mL	> 32 µg/mL	16 µg/mL (≈ 56.1 µM)	56000 nM	Oc1cc(Cn2ccnc2)ccc1Oc1cccc(F)n1
64 µg/mL (≈ 267 µM)	> 32 µg/mL	0.25 µg/mL (≈ 1.04 µM)	0.25 µg/mL (≈ 1.04 µM)	550 nM	Oc1cc(Cl)ccc1Oc1cccc(F)n1
> 32 µg/mL	> 32 µg/mL	16 µg/mL (≈ 73 µM)	4 µg/mL (≈ 18.2 µM)	3500 nM	Cc1ccc(Oc2cccc(F)n2)c(O)c1
> 32 µg/mL	> 32 µg/mL	4 µg/mL (≈ 15.3 µM)	1 µg/mL (≈ 3.83 µM)	570 nM	CC(C)Cc1ccc(Oc2cccc(F)n2)c(O)c1
> 32 µg/mL	> 32 µg/mL	16 µg/mL (≈ 52.8 µM)	1 µg/mL (≈ 3.3 µM)	3400 nM	Oc1cc(C(O)C(F)(F)F)ccc1Oc1cccc(F)n1 (configuration not stated)
> 32 µg/mL	> 32 µg/mL	16 µg/mL (≈ 55.9 µM)	4 µg/mL (≈ 14 µM)	5200 nM	Oc1cc(Cn2cncn2)ccc1Oc1cccc(F)n1
